Experimental data of several laboratories.
Protocols differ between the studies behind these lines.
Target: Dual specificity protein kinase CLK4 (CLK4, Homo sapiens, UniProt Q9HAZ1)

| SMILES | assay | setting | remaining binding [%] |
| --- | --- | --- | --- |
| Cc1cnn2ncc(-c3ccnc(N(C)C)n3)c2c1 | binding | 1 µM | 9.7 |
| CC1=C(C#N)C(c2ccc3c(c2)c(NC(=O)c2ccccc2C)nn3C)C(C#N)=C(C)N1 | cell-free assay, competition with immobilised ligand | 1 µM | 76 |
| O=C(c1ccc(Nc2nccc(-c3cc4ccccc4s3)n2)cc1)N1CCC(N2CCCC2)CC1 | binding, competition with immobilised ligand | 1 µM | 27 |
| Nc1ncc2c(n1)-c1c([nH]c3ccc(C#CC4CC4)cc13)CCCC2 | binding, competition with immobilised ligand | 1 µM | 76 |
| O=C(c1ccc(Nc2ncc(Cl)c(-c3cc4ccccc4s3)n2)cc1)N1CCC(N2CCCC2)CC1 | binding, competition with immobilised ligand | 1 µM | 0 |
| Cc1noc([C@H]2C[C@@H](c3ccc(C(F)(F)F)cc3)CN(C(=O)N3CCS(=O)(=O)C3)C2)n1 | cell-free assay, competition with immobilised ligand | 1 µM | 83 |
| CCN1CCN(Cc2ccc(C(=O)Nc3ccc(C)c(Oc4ccc5c(c4)CC(=O)N5)c3)cc2C(F)(F)F)CC1 | binding, competition with immobilised ligand | 1 µM | 94 |
| CC(C)(O)c1cncc(-c2nc3ccc(F)cc3n2C2CC2)c1 | cell-free assay, competition with immobilised ligand | 1 µM | 54 |
| C[C@@H]1CCN(c2nccc(-c3cnn4ncccc34)n2)C1 | binding | 1 µM | 12 |
| Cc1c(C(=O)O)cc(-c2ccc(C3CCNCC3)cc2)c2ccc(-c3ccc(C(F)(F)F)cc3)cc12 | binding, competition with immobilised ligand | 1 µM | 100 |
| COc1ccnn2ncc(-c3ccnc(N(C)C)n3)c12 | binding | 1 µM | 4.2 |
| O=C(NCCCN1CCOCC1)c1ccc(Nc2nccc(-c3cc4ccccc4s3)n2)cc1 | binding, competition with immobilised ligand | 1 µM | 11 |
| O=C(NCC1CCOCC1)c1n[nH]cc1NC(=O)c1c(F)cccc1F | binding, competition with immobilised ligand | 1 µM | 32 |
| CN(C)c1nccc(-c2cnn3ncccc23)n1 | binding | 1 µM | 5.9 |
| COc1cnc(Nc2cccc(S(N)(=O)=O)c2)nc1N1CCN(c2ccccc2)C(=O)C1 | binding, competition with immobilised ligand | 1 µM | 93 |
| Cc1c(NC(=O)c2cc(C(N)=O)nc3cc(F)ccc23)c(C(F)(F)F)nn1Cc1ccc(C(C)(C)C)cc1 | cell-free assay, competition with immobilised ligand | 1 µM | 100 |
| CN(C)c1nccc(-c2cnc3ncccn23)n1 | binding | 1 µM | 14 |
| COc1ncc2cc3ccccc3nc2c1C#N | cell-free assay, competition with immobilised ligand | 5 µM | 86 |
| N[C@@H]1CCN(c2nccc(-c3cnn4ncccc34)n2)C1 | binding | 1 µM | 25 |
| c1cncc(-c2cccc(Nc3nccc(NC4CCCCC4)n3)c2)c1 | binding, competition with immobilised ligand | 10 µM | 1 |
| CN(C)c1ncc(F)c(-c2cnn3ncccc23)n1 | binding | 1 µM | 61 |
| Cn1cc(Cl)c2c(Oc3c(F)cc(Nc4cc(Cl)nc(N)n4)cc3F)ccnc21 | cell-free assay, competition with immobilised ligand | 0.1 µM | 100 |
